≈ marks a conversion by molar mass, not a printed value.
Assays:
Trypsin = Trypsin (Homo sapiens, UniProt P07477+P07478+P35030); assay: Inhibition of human trypsin; assay type: protein assay
Prothrombin = Prothrombin (Homo sapiens, UniProt P00734); assay: Inhibition of human thrombin
Coagulation factor X [1] = molecular target: Coagulation factor X (Homo sapiens, UniProt P00742); assay: Binding affinity to human F10a
[2] = Clearance in dog at 0.4 mg/kg, iv and 0.2 mg/kg, po; assay type: ADME, organism-based, Canis lupus familiaris; conditions: in vivo
Procedure, shortened: (§1)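 Dog pharmacokinetics from cassette (N-in-one) dosing of compounds as TFA salts: 0.4 mg/kg iv and 0.2 mg/kg po, n = 2 animals.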

[3] = Volume of distribution at steady state in dog at 0.4 mg/kg, iv and 0.2 mg/kg, po; assay type: ADME, organism-based, Canis lupus familiaris; conditions: in vivo, read-out: Vdss; procedure, shortened: as §1
[4] = Apparent permeability across Caco-2 cells; assay type: ADME, cell-based; conditions: human
[5] = (§2) Oral bioavailability in dog at 0.2 mg/kg, po; assay type: ADME, organism-based, Canis lupus familiaris; conditions: in vivo; procedure, shortened: as §1
Oryctolagus cuniculus = organism: Oryctolagus cuniculus; assay: Inhibition of thrombus formation in rabbit arteriovenous shunt thrombosis model; assay type: functional, organism-based
[6] = Half life in dog at 0.2 mg/kg, po; assay type: ADME, organism-based, Canis lupus familiaris; set-up: dose 0.2 mg/kg, route oral; conditions: in vivo; procedure, shortened: as §1
Coagulation factor X [7] = molecular target: T1, Coagulation factor X (Oryctolagus cuniculus, UniProt O19045); assay: Binding affinity to rabbit F10a
T1 sequence (O19045 whole entry): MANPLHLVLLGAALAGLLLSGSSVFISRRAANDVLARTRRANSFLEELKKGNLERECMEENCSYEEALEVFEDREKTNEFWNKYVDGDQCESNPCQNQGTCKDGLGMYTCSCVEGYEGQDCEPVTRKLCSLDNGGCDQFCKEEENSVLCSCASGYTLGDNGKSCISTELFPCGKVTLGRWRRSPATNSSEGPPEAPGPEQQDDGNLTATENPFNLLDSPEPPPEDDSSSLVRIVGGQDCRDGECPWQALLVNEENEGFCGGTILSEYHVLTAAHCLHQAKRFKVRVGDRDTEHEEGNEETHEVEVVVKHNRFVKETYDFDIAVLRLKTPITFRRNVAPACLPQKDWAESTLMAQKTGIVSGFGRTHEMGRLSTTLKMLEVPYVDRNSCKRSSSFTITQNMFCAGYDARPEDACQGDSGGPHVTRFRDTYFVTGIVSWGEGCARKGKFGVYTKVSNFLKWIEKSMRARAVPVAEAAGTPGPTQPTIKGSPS

[8] = Half life in human liver microsomes; assay type: ADME, Microsome
[9] = Protein binding in human serum by equilibrium dialysis; assay type: ADME, cell-free; conditions: read-out: PB (converted)
[10] = Aqueos solubility in saline; assay type: ADME
Canis familiaris = assay: as §2; assay type: ADME, organism-based, Canis lupus familiaris; conditions: in vivo; procedure, shortened: as §1

Sequence of Coagulation factor X (Homo sapiens, UniProt P00742) (P00742 41-179 limits assumed): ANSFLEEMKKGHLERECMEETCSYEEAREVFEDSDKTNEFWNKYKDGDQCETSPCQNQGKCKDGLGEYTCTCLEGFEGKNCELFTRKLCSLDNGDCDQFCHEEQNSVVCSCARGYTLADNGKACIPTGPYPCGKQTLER
Sequence of Coagulation factor X (Homo sapiens, UniProt P00742) (P00742 235-488 limits assumed): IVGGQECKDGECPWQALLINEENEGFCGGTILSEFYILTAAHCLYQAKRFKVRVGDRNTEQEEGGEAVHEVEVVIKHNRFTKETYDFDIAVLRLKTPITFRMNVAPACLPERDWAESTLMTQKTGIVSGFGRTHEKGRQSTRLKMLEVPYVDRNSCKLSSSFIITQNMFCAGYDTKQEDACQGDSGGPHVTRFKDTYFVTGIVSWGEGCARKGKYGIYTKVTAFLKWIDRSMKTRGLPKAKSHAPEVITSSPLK

Ki (Trypsin) | Ki (Prothrombin) | Ki (Coagulation factor X [1]) | Vd [3] | half-life [6] | SMILES | clearance [2] | also measured
> 3000 nM | 330 nM | 0.18 nM |  |  | COc1ccc(-n2nc(C(F)(F)F)c3c2C(=O)N(c2ccc(-c4ccccc4CN4CC[C@@H](O)C4)cc2)CC3)cc1 |  | 
> 3000 nM | 1800 nM | 0.31 nM |  |  | COc1ccc(-n2nc(N(C)C)c3c2C(=O)N(c2ccc(-c4ccccc4CN4CC[C@@H](O)C4)cc2)CC3)cc1 |  | 
> 3000 nM | 7000 nM | 4.8 nM |  |  | CNC(=O)c1nn(-c2ccc(OC)cc2)c2c1CCN(c1ccc(-c3ccccc3CN3CC[C@@H](O)C3)cc1)C2=O |  | 
 | 2520 nM | 0.61 nM | 1.7 L/kg | 0.7 h | COc1ccc(-n2nc(C(N)=O)c3c2C(=O)N(c2ccc(N(C)C(C)=O)cc2)CC3)cc1 | 2.8 L/h/kg | Ki (Coagulation factor X [7]): 2.6 nM; Papp [4]: 25 nm/s; bioavailability [5]: 56%
 | 3900 nM | 2.1 nM |  |  | COc1ccc(-n2nc(C(F)(F)F)c3c2C(=O)N(c2ccc(N4CCCCC4)cc2)CC3)cc1 |  | 
 |  | 0.08 nM | 6.5 L/kg | 3.7 h | CCN(CC)Cc1ccccc1-c1ccc(N2CCc3c(C(N)=O)nn(-c4ccc(OC)cc4)c3C2=O)cc1 | 2.4 L/h/kg | Papp [4]: 23 nm/s; bioavailability [5]: 20%
> 3000 nM | 980 nM | 3.9 nM |  |  | CCOC(=O)c1nn(-c2ccc(OC)cc2)c2c1CCN(c1ccc(-c3ccccc3CN3CC[C@@H](O)C3)cc1)C2=O |  | 
> 3000 nM | > 20000 nM | 7.6 nM |  |  | COc1ccc(-n2nc(C(=O)O)c3c2C(=O)N(c2ccc(-c4ccccc4CN4CC[C@@H](O)C4)cc2)CC3)cc1 |  | 
> 3000 nM | 180 nM | 0.25 nM |  |  | COc1ccc(-n2nc(S(C)(=O)=O)c3c2C(=O)N(c2ccc(-c4ccccc4CN4CC[C@@H](O)C4)cc2)CC3)cc1 |  | 
 |  | 0.97 nM |  |  | COc1ccc(-n2nc(C(N)=O)c3c2C(=O)N(c2ccc(-c4ccccc4CN)cc2)CC3)cc1 |  | Papp [4]: 12 nm/s
> 3000 nM | 950 nM | 2 nM |  |  | COc1ccc(-n2nc(N(C)C(=O)OC(C)(C)C)c3c2C(=O)N(c2ccc(-c4ccccc4CN4CC[C@@H](O)C4)cc2)CC3)cc1 |  | 
 | 4400 nM | 0.23 nM |  |  | COc1ccc(-n2nc(C(F)(F)F)c3c2C(=O)N(c2ccc(N4CCCCC4=O)cc2)CC3)cc1 |  | 
> 3000 nM | 980 nM | 0.48 nM |  |  | COc1ccc(-n2nc(Cn3nccn3)c3c2C(=O)N(c2ccc(-c4ccccc4CN4CC[C@@H](O)C4)cc2)CC3)cc1 |  | 
> 3000 nM | 1900 nM | 0.25 nM |  |  | COc1ccc(-n2nc(Cn3cncn3)c3c2C(=O)N(c2ccc(-c4ccccc4CN4CC[C@@H](O)C4)cc2)CC3)cc1 |  | 
> 3000 nM | 1000 nM | 1.1 nM |  |  | COc1ccc(-n2nc(Cn3ncnn3)c3c2C(=O)N(c2ccc(-c4ccccc4CN4CC[C@@H](O)C4)cc2)CC3)cc1 |  | 
> 3000 nM | 4800 nM | 1.7 nM |  |  | CNc1nn(-c2ccc(OC)cc2)c2c1CCN(c1ccc(-c3ccccc3CN3CC[C@@H](O)C3)cc1)C2=O |  | 

The remaining lines, values behind:

SMILES | Ki (Trypsin) | Ki (Prothrombin) | Ki (Coagulation factor X [1]) | Vd [3] | half-life [6] | clearance [2] | also measured
COc1ccc(-n2nc(C(N)=O)c3c2C(=O)N(c2ccc(-c4ccccc4CN4CC[C@@H](O)C4)cc2)CC3)cc1 | > 3000 nM | 140 nM | 0.07 nM | 1.6 L/kg | 5.6 h | 0.32 L/h/kg | Papp [4]: 23 nm/s; bioavailability [5]: 100%; IC50 (Oryctolagus cuniculus): 120 nM
COc1ccc(-n2nc(C(=O)N(C)C)c3c2C(=O)N(c2ccc(-c4ccccc4CN4CC[C@@H](O)C4)cc2)CC3)cc1 | > 3000 nM | 11000 nM | 1.7 nM |  |  |  | 
COc1ccc(-n2nc(C(F)(F)F)c3c2C(=O)N(c2ccc(N(C)C(C)=O)cc2)CC3)cc1 |  | > 6300 nM | 0.5 nM |  |  |  | 
COc1ccc(-n2nc(C(F)(F)F)c3c2C(=O)N(c2ccc(N(C)C)cc2)CC3)cc1 |  | > 13400 nM | 6 nM |  |  |  | 
COc1ccc(-n2nc(C(F)(F)F)c3c2C(=O)N(c2ccc(N4CCCCCC4=O)cc2)CC3)cc1 |  | 3300 nM | 0.47 nM |  |  |  | 
COc1ccc(-n2nc(N)c3c2C(=O)N(c2ccc(-c4ccccc4CN4CC[C@@H](O)C4)cc2)CC3)cc1 | > 3000 nM | 9400 nM | 6.7 nM |  |  |  | 
CNCc1ccccc1-c1ccc(N2CCc3c(C(N)=O)nn(-c4ccc(OC)cc4)c3C2=O)cc1 |  |  | 0.14 nM | 7.4 L/kg | 7.3 h | 1.3 L/h/kg | half-life [8]: > 1.67 h; Papp [4]: 17 nm/s; bioavailability [5]: 56%; IC50 (Oryctolagus cuniculus): 445 nM
COc1ccc(-n2nc(C(N)=O)c3c2C(=O)N(c2ccc(-c4ccccc4CN4CCC(O)CC4)cc2)CC3)cc1 |  |  | 0.29 nM | 0.99 L/kg | 4.3 h | 0.1 L/h/kg | Papp [4]: 49 nm/s; bioavailability [5]: 55%; IC50 (Oryctolagus cuniculus): 180 nM
COc1ccc(-n2nc(C(N)=O)c3c2C(=O)N(c2ccc(-c4ccccc4CN(CCO)CCO)cc2)CC3)cc1 |  |  | 0.36 nM | 1.09 L/kg | 1.8 h | 0.5 L/h/kg | Papp [4]: 9 nm/s; bioavailability [5]: 15%
COc1ccc(-n2nc(NC(=O)OC(C)(C)C)c3c2C(=O)N(c2ccc(-c4ccccc4CN4CC[C@@H](O)C4)cc2)CC3)cc1 | > 3000 nM | 4600 nM | 9.6 nM |  |  |  | 
Nc1noc2ccc(-n3nc(C(F)(F)F)c4c3C(=O)N(c3ccc(-c5ccccc5CN5CC[C@@H](O)C5)cc3)CC4)cc12 |  |  |  | 1.6 L/kg | 5.1 h | 0.35 L/h/kg | half-life [8]: 0.7 h; fraction unbound [9]: 0.03; IC50 (Oryctolagus cuniculus): 140 nM
COc1ccc(-n2nc(C(N)=O)c3c2C(=O)N(c2ccc(-c4ccccc4CN(C)C)cc2)CC3)cc1 |  |  | 0.24 nM | 6.1 L/kg | 3.6 h | 2 L/h/kg | Papp [4]: 23 nm/s; bioavailability [5]: 56%; IC50 (Oryctolagus cuniculus): 175 nM
CNc1ccc(N2CCc3c(C(F)(F)F)nn(-c4ccc(OC)cc4)c3C2=O)cc1 |  | > 6300 nM | 610 nM |  |  |  | 
COc1ccc(-n2nc(C#N)c3c2C(=O)N(c2ccc(-c4ccccc4CN4CC[C@@H](O)C4)cc2)CC3)cc1 | > 3000 nM | 100 nM | 0.33 nM |  |  |  | 
COc1ccc(-n2nc(C(F)(F)F)c3c2C(=O)N(c2ccc(N)cc2)CC3)cc1 |  | > 6300 nM |  |  |  |  | 
COc1ccc(-n2nc(Cn3cnnn3)c3c2C(=O)N(c2ccc(-c4ccccc4CN4CC[C@@H](O)C4)cc2)CC3)cc1 | > 3000 nM | 970 nM | 0.85 nM | 3.7 L/kg | 1.8 h | 2.58 L/h/kg | Papp [4]: 9 nm/s; bioavailability [5]: 7%
COc1ccc(-n2nc(-c3nnn[nH]3)c3c2C(=O)N(c2ccc(-c4ccccc4CN4CC[C@@H](O)C4)cc2)CC3)cc1 | > 3000 nM | 12000 nM | 0.63 nM |  |  |  | 
COc1ccc(-n2nc(C(F)(F)F)c3c2C(=O)N(c2ccc(NC(C)=O)cc2)CC3)cc1 |  | > 6300 nM | 180 nM |  |  |  | 
COc1ccc(-n2nc(Cn3ccnn3)c3c2C(=O)N(c2ccc(-c4ccccc4CN4CC[C@@H](O)C4)cc2)CC3)cc1 | > 3000 nM | 12000 nM | 0.67 nM | 4.9 L/kg | 2.8 h | 2.47 L/h/kg | Papp [4]: 16 nm/s; bioavailability [5]: 24%
COc1ccc(-n2nc(C(N)=O)c3c2C(=O)N(c2ccc(-c4ccccc4CN4CCCC4)cc2)CC3)cc1 |  |  | 0.3 nM | 5.6 L/kg | 3.5 h | 1.5 L/h/kg | Papp [4]: 35 nm/s; bioavailability [5]: 53%
COc1ccc(-n2nc(C(N)=O)c3c2C(=O)N(c2ccc(N4CCCCC4=O)cc2)CC3)cc1 [APIXABAN] |  |  |  | 0.2 L/kg | 5.8 h | 0.02 L/h/kg | solubility [10]: 0.05 mg/mL (≈ 109 µM); Ki (Coagulation factor X [7]): 0.17 nM; bioavailability [5]: 58%; IC50 (Oryctolagus cuniculus): 329 nM
CN(C)Cc1nccn1-c1ccc(NC(=O)c2cc(C(F)(F)F)nn2-c2ccc3onc(N)c3c2)c(F)c1 [RAZAXABAN] |  |  |  | 3.4 L/kg | 5.3 h |  | half-life [8]: 0.633 h; fraction unbound [9]: 0.09; F (Canis familiaris): 84%
